Screening data (PubChem)
IMP-1 inh = inhibitors of Pseudomonas aeruginosa IMP-1 metallo-beta-lactamase; purified IMP-1, nitrocefin hydrolysis, epi-absorbance fluorescence; inhibition, % at 5.6 µM; hit rate 0.45% among 290,000; AID 1556;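 active = inhibition above the mean plus 3 SD of all compounds in the same screening run, cut at about 4.5% in these data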;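 also: 0% = IMP-1 with DMSO and 100% = DMSO wells lacking enzyme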
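Assay system: purified IMP-1; Quantity: IMP-1 0.2 nM before substrate addition; Medium: HEPES buffer pH 7.1 with ZnSO4 and Brij 35; Incubation: 15 min enzyme–compound preincubation, then 25 min nitrocefin reaction, 25 °C; Signal: fluorescence quenching readout, ex 480/em 530 nm; Controls: DMSO with and without IMP-1; Repeats: singlicate testing.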
CTSL1 counter-1 = counter-screen for PFM18AAP inhibitors: inhibitors of F. hepatica cathepsin L1; hit rate 0.49% among 300,000; inhibition, % at 5.96 µM; recombinant F. hepatica cathepsin L1, Z-Leu-Arg-MCA fluorescence;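 active = inhibition above the mean of all tested compounds plus 3 SD, set per screening campaign, cut at about 17% in these data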;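 also: 0% = plate median of test compound wells and 100% = 1 µM Z-Phe-Ala-diazomethylketone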
PfM18AAP inh-1 = PfM18AAP enzyme inhibition. hit rate 1.2% among 290,000. inhibition, % at 7.35 µM. recombinant PfM18AAP, H-Glu-NHMec fluorogenic cleavage;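 active = inhibition above the campaign mean inhibition over all tested compounds plus 3 SD, cut at about 28% in these data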;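 also: 0% = plate median of test compound wells and 100% = 2 mM ZnCl2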
VIM-2 inhibitor = inhibitors of Pseudomonas aeruginosa VIM-2 metallo-beta-lactamase; hit rate 0.89% among 290,000; purified VIM-2, nitrocefin hydrolysis, epi-absorbance fluorescence; inhibition, % at 5.6 µM;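 active = inhibition above the mean of all tested compounds plus 3 SD, cutoff set per screening run, cut at about 7.5% in these data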;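 also: red hydrolysis product quenches plate fluorescence so inhibitors raise well fluorescence; 0% = enzyme with DMSO and 100% = DMSO without enzyme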
PfM18AAP inh-2 = confirmation of Plasmodium falciparum M18 aspartyl aminopeptidase inhibitors | hit rate 28% among 2,400 | inhibition, % at 7.35 µM | recombinant PfM18AAP, H-Glu-NHMec fluorogenic cleavage | shares compounds with PfM18AAP inh-1 | AID 2170;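 active = mean inhibition over replicate wells above the hit cutoff set for the earlier primary screen, cut at about 29% in these data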;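 also: 0% = median of test compound wells and 100% = 2 mM ZnCl2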
CTSL1 counter-2 = counter-screen for PFM18AAP inhibitors: confirmation of human cathepsin L inhibitors; shares compounds with PfM18AAP inh-1; purified cathepsin L1, Z-Leu-Arg-MCA fluorescence; inhibition, % at 5.96 µM; 2,400 tested, under 10 active; AID 2178;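 active = average inhibition across replicates above the hit cutoff set in the earlier primary screen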;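 also: 0% = median of test compound wells and 100% = Z-Phe-Ala-diazomethylketone 1 µM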
Target sequence (P07711 whole entry, looked up): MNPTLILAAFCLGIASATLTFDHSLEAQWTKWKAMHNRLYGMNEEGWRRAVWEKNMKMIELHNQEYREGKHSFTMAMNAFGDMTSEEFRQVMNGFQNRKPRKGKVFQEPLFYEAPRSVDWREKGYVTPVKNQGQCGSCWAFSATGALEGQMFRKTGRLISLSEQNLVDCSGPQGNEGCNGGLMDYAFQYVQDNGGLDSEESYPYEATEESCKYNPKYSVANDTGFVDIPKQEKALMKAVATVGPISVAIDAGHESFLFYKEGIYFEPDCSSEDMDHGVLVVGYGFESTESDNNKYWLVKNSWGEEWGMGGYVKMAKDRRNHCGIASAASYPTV
Starred values were filed as active, the others as inactive. In the library only some 2.7% were active in any assay of this set; here they are far more common.

For O=C(Nc1ccc(Br)cc1)Nn1cnnc1 the results were IMP-1 inh 0, CTSL1 counter-1 -1, PfM18AAP inh-1 73*, VIM-2 inhibitor -2, PfM18AAP inh-2 56* and CTSL1 counter-2 -2.
CCC1CCCCN1CCCNC(=O)c1ccc2c(c1)NC(=O)CN2C (configuration not stated) was read as IMP-1 inh -3, CTSL1 counter-1 7, PfM18AAP inh-1 32*, VIM-2 inhibitor 2, PfM18AAP inh-2 -13 and CTSL1 counter-2 5.
`CC1(C)CC2=C(CO1)C(=S)NC(c1ccccc1)N2CC1CCCO1` (configuration not stated) gave IMP-1 inh -3, CTSL1 counter-1 10, PfM18AAP inh-1 5 and VIM-2 inhibitor -4.
CCNC(=O)c1cc2c(=O)n3cccc(C)c3nc2n(Cc2ccc(C)cc2)c1=N was read as IMP-1 inh -3, CTSL1 counter-1 -3, PfM18AAP inh-1 5 and VIM-2 inhibitor -1.
`O=C(Nc1ccc(F)cc1F)NC1CCCCCCC1` gave IMP-1 inh -3, PfM18AAP inh-1 5 and VIM-2 inhibitor -3.
COC(=O)C(Cc1ccccc1)NC(=O)C(CC(C)C)NC(=O)OC(C)(C)C (configuration not stated) was read as IMP-1 inh -3, CTSL1 counter-1 11, PfM18AAP inh-1 -5 and VIM-2 inhibitor -4.
For O=c1c2ccccc2nc(COc2ccccc2)n1/N=C/c1ccc(O)c(O)c1 the results were IMP-1 inh -2, CTSL1 counter-1 7, PfM18AAP inh-1 53*, VIM-2 inhibitor -1, PfM18AAP inh-2 25 and CTSL1 counter-2 6.
For CCOC(=O)c1c(NC(C)=O)sc2c1CCC(C=O)=C2Sc1ccccc1 the results were IMP-1 inh -2, CTSL1 counter-1 0, PfM18AAP inh-1 40*, VIM-2 inhibitor -2, PfM18AAP inh-2 -21 and CTSL1 counter-2 1.
Screening O=C(/C=C1\NC2(CCCC2)Cc2ccccc21)C(=O)N/N=C/c1ccc(O)c(O)c1 returned IMP-1 inh -5, CTSL1 counter-1 2, PfM18AAP inh-1 64*, VIM-2 inhibitor -2, PfM18AAP inh-2 37* and CTSL1 counter-2 2.
O=C1NC(=O)/C(=C/c2ccc(N3CCOCC3)o2)N1 was read as IMP-1 inh -1, CTSL1 counter-1 -3, PfM18AAP inh-1 9 and VIM-2 inhibitor -1.
For O=C(CN1CCCc2ccccc21)NCCc1ccc(F)cc1 the results were IMP-1 inh -1, CTSL1 counter-1 -1, PfM18AAP inh-1 5 and VIM-2 inhibitor 1.
For Cc1ccc(/C=N/NC(=O)C(C)Oc2ccccc2[N+](=O)[O-])s1 (configuration not stated) the results were IMP-1 inh -1, CTSL1 counter-1 -1, PfM18AAP inh-1 -13 and VIM-2 inhibitor -3.
Screening O=C(CN1CCN(c2ccc(Cl)cc2)CC1)NCc1ccccc1 returned IMP-1 inh -1, CTSL1 counter-1 6, PfM18AAP inh-1 1 and VIM-2 inhibitor -2.
CC(C)C(=O)Nc1nnc(SCC(=O)NCc2ccco2)s1 was read as IMP-1 inh 1, CTSL1 counter-1 -1, PfM18AAP inh-1 10 and VIM-2 inhibitor 5.
Screening S=C(NNC(=S)Nc1ccccc1)Nc1ccccc1 returned IMP-1 inh -4, CTSL1 counter-1 1, PfM18AAP inh-1 50*, VIM-2 inhibitor -7, PfM18AAP inh-2 1 and CTSL1 counter-2 -1.
`CC(C)N(CCc1ccncc1)C(=S)Nc1cccc(Cl)c1` gave IMP-1 inh 0, CTSL1 counter-1 -1, PfM18AAP inh-1 6 and VIM-2 inhibitor 1.
`Cn1c(NN)nc2sc3c(c2c1=O)CC(C)(C)OC3` gave IMP-1 inh -5, CTSL1 counter-1 -1, PfM18AAP inh-1 21 and VIM-2 inhibitor -4.
Screening O=C(CNC(=O)c1cccs1)OCC(=O)c1ccc([N+](=O)[O-])cc1 returned IMP-1 inh -2, CTSL1 counter-1 -2, PfM18AAP inh-1 45*, VIM-2 inhibitor -5, PfM18AAP inh-2 0 and CTSL1 counter-2 0.
`Cc1[nH][nH]c(=O)c1C(c1ccc(N(C)C)c(Br)c1)c1c(C)[nH][nH]c1=O` gave IMP-1 inh -2, CTSL1 counter-1 5, PfM18AAP inh-1 36*, VIM-2 inhibitor 0, PfM18AAP inh-2 17 and CTSL1 counter-2 5.
`O=C(NNc1ccc([N+](=O)[O-])cc1)Nc1ccccc1` gave IMP-1 inh -2, CTSL1 counter-1 -2, PfM18AAP inh-1 55*, VIM-2 inhibitor -1, PfM18AAP inh-2 32* and CTSL1 counter-2 1.
